PMC2688716 (European neuropsychopharmacology : the journal of the …, 2008)
Where a name gives a salt, the structure may show the parent alone.

Legend:
NG108-15 cells = test: Cytotoxicity; assay type: cell-based; details: methamphetamine 10–300 μM; 24 h and 48 h; 37° C; P < 0.0001
male, Swiss Webster mice [1] = test: Locomotor activity measurements; assay type: in vivo, mouse; details: i.p.
male, Swiss Webster mice [2] = test: Dopamine transporter; details: 4 times at 2 h intervals
[3] = target: Muscarinic, peripheral receptor; test: Radioligand binding, muscarinic peripheral; details: 0.3 nM [3H]QNB; nonspecific 0.1 μM atropine; guinea pig bladder; by NOVASCREEN; >10,000 = less than 30% displacement
Melatonin receptor = test: Radioligand binding, melatonin receptors; details: 70 pM [125I]2-Iodomelatonin; nonspecific 0.1 μM 2-iodomelatonin; chicken brain; by NOVASCREEN; >10,000 = less than 30% displacement
Method in brief: (§1)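 Run by a contract screening service. Binding was measured in tissue homogenates. Ki was calculated with the Cheng-Prusoff equation from separately determined Kd values and reported as mean ± SEM of replicate assays.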

tumor cells = details: through a σ receptor-mediated mechanism; ref Crawford et al., 2002; cited from earlier work
male, Swiss Webster mice [4] = test: Dopamine assay, striatum; assay type: in vivo, mouse; details: AC927 10 mg/kg pretreatment + methamphetamine 5 mg/kg; Tukey q=5.58, P < 0.01
[5] = target: Potassium, ATP-sensitive ion channel; test: Radioligand binding, ATP-sensitive potassium channel; details: 0.2 nM [3H]glibenclamide; nonspecific 0.1 μM glibenclamide; rat cerebral cortex; by NOVASCREEN; >10,000 = less than 30% displacement
Method in brief: as §1

[6] = target: Muscarinic, central receptor; test: Radioligand binding, muscarinic central; details: 0.15 nM [3H]QNB; nonspecific 0.1 μM atropine; rat cerebral cortex; by NOVASCREEN; >10,000 = less than 30% displacement
[7] = target: Calcium, type N ion channel (Rattus norvegicus, UniProt Q02294); test: Radioligand binding, calcium channel type N; details: 0.01 nM [125I]ω-conotoxin GVIA; nonspecific 0.1 μM ω-conotoxin GVIA; rat cerebral cortex; by NOVASCREEN; >10,000 = less than 30% displacement
male, Swiss Webster mice [8] = test: Dopamine assay, cerebellum; assay type: in vivo, mouse; details: AC927 10 mg/kg pretreatment + methamphetamine 5 mg/kg; Tukey q=4.55, P < 0.05
male, Swiss Webster mice [9] = test: Core body temperature measurements; assay type: in vivo, mouse; details: AC927 5–20 mg/kg, i.p., 4 times at 2 h intervals; measured 1 h after each injection
Serotonin transporter = Serotonin transporter (Rattus norvegicus, UniProt P31652); test: Radioligand binding, serotonin transporter; details: 0.2 nM [3H]paroxetine; nonspecific 1.5 μM imipramine; rat brainstem; 90 min at 25° C; in-house; >10,000 = less than 30% displacement
[10] = ref Matsumoto and Mack, 2001; Matsumoto et al., 2002, 2003; cited from earlier work

Serotonin transporter, sequence (P31652 whole entry): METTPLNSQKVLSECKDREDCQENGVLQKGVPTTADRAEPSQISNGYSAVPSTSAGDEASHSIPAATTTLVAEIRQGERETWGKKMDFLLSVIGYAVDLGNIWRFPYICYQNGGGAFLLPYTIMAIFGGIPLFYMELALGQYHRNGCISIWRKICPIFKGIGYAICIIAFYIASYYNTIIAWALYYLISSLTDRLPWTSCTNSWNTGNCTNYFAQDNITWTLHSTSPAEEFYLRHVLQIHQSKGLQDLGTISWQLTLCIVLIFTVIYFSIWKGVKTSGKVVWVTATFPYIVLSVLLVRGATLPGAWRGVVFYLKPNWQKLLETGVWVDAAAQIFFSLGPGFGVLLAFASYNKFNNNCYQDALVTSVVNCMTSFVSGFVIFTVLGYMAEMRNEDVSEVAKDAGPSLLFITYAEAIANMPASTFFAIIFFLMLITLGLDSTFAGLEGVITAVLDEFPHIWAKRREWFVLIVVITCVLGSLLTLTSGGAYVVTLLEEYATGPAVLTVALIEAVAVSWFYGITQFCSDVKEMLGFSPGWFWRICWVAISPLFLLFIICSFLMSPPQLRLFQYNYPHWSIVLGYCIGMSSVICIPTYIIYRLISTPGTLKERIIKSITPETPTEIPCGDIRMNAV
Calcium, type N ion channel, sequence (P54287 whole entry): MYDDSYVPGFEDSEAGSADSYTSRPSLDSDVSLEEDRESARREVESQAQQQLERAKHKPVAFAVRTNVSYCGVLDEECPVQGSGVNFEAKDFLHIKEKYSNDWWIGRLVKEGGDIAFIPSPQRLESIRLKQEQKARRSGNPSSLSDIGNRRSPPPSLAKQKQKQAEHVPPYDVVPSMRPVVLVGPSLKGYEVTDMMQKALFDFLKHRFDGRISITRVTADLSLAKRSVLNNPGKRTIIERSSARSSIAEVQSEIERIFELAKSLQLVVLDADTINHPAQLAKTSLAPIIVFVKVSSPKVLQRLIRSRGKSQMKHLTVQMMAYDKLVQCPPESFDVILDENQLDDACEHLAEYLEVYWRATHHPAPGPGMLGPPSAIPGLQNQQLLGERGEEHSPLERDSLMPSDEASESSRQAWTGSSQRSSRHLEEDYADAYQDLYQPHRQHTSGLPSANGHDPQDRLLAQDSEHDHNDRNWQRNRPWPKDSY
Calcium, type N ion channel, sequence (P54290 945-1091, further chain): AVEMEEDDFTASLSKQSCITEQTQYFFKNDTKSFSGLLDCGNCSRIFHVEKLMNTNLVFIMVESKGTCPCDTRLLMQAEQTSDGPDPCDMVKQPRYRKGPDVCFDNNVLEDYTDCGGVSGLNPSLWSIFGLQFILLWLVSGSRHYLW
Calcium, type N ion channel, sequence (Q02294 whole entry): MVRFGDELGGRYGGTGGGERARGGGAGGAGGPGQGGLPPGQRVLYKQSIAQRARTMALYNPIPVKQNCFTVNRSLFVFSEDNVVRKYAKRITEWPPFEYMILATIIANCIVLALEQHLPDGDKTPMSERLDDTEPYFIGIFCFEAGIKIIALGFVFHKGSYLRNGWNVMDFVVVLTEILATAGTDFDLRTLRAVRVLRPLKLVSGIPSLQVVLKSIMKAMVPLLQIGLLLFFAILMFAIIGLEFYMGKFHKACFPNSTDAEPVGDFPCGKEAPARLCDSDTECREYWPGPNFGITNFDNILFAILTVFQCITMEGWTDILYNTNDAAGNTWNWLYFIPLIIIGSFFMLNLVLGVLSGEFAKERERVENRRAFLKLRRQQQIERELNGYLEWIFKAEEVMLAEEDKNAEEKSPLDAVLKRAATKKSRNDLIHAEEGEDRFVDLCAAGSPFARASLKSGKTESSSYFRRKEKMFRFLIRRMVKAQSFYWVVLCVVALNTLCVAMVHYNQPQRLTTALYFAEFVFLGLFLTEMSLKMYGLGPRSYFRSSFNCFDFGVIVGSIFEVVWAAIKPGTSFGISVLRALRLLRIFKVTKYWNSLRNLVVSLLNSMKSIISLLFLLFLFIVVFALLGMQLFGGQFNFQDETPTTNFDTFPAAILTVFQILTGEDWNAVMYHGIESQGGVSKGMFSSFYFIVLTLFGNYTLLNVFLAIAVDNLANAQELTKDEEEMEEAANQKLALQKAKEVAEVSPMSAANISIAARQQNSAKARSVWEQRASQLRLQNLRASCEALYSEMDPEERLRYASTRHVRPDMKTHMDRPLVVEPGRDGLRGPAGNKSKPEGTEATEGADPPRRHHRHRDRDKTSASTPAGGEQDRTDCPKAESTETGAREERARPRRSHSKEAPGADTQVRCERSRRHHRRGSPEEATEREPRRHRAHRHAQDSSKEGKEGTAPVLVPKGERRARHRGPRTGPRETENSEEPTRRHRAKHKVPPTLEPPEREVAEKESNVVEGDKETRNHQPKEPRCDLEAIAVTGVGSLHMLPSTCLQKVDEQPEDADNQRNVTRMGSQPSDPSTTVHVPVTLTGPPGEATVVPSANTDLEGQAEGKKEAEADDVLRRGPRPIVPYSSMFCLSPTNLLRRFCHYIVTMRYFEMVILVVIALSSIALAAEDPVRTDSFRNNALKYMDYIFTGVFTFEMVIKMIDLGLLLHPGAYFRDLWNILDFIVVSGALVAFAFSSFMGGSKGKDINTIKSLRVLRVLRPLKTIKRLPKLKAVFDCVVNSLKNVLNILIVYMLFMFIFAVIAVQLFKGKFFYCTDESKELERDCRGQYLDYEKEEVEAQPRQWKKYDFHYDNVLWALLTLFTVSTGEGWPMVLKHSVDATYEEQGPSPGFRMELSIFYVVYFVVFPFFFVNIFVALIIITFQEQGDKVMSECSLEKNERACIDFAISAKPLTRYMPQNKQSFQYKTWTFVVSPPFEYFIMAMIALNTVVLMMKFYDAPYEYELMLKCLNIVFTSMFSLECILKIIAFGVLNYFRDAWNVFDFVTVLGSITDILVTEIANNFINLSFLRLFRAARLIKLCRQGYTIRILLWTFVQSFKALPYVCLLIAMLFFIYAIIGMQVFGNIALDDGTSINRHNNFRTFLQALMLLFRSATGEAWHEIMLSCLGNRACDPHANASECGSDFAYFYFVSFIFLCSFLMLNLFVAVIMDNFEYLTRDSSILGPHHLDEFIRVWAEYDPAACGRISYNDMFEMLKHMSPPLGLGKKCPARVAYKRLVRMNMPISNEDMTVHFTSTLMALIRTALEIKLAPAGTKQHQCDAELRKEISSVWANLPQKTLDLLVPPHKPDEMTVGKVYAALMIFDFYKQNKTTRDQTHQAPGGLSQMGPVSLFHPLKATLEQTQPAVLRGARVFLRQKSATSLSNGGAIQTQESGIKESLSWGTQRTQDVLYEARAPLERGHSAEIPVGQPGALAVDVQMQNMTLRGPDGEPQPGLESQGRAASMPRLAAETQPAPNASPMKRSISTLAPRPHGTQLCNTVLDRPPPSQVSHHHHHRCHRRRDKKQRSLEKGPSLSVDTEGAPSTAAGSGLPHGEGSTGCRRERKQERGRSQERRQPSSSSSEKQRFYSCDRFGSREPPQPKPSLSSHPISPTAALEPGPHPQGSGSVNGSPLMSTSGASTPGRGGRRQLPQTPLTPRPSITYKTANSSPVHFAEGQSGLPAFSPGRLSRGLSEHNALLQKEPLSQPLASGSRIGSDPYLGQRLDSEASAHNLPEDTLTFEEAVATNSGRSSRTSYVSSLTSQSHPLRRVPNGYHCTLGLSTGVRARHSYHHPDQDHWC
Calcium, type N ion channel, sequence (P54290 25-944, further chain): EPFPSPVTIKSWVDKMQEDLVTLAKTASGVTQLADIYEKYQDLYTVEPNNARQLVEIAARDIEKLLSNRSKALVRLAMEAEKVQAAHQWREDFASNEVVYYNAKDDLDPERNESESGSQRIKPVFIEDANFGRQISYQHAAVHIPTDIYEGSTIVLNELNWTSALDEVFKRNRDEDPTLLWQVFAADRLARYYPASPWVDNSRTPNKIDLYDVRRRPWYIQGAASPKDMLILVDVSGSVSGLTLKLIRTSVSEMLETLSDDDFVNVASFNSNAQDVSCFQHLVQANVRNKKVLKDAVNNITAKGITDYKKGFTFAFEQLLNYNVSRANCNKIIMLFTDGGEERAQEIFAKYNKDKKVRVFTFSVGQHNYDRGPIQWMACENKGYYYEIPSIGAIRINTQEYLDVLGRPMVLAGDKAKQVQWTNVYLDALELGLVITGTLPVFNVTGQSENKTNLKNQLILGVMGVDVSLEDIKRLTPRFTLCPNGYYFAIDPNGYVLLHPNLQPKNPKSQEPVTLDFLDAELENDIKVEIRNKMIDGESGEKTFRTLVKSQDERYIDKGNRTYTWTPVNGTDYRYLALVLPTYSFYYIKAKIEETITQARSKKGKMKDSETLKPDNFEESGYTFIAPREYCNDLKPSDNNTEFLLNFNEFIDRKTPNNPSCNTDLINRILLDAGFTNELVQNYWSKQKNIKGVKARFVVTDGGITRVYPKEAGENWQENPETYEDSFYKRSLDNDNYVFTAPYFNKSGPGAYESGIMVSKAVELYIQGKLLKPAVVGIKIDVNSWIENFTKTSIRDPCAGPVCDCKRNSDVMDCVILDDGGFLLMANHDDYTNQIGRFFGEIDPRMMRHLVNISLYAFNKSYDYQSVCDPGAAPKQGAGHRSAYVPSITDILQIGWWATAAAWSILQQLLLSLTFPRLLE

| Compound | Cytotoxicity (cell morphology score), methamphetamine (NG108-15 cells) | Locomotor activity, dose response of methamphetamine (male, Swiss Webster mice [1]; methamphetamine 0–1 mg/kg, activity quantified for 30 min, F(3,34)=5.93, P < 0.005) | Locomotor activity vs. saline control (male, Swiss Webster mice [1]; methamphetamine 1 mg/kg, Dunnett q=3.61, P < 0.01) | DAT immunoreactivity in striatum, methamphetamine (male, Swiss Webster mice [2]; methamphetamine 5 mg/kg, i.p., one week later, q=14.26, P < 0.001) | Ki [3] [µM] | Ki (Melatonin receptor) [µM] | Apoptosis in tumor cells (tumor cells) | Methamphetamine-induced striatal dopamine depletion, AC927 10 mg/kg (male, Swiss Webster mice [4]) | Ki [5] [µM] | Ki [6] [µM] | Ki [7] [µM] | Locomotor activity, dose response of AC927 alone (male, Swiss Webster mice [1]; AC927 0–20 mg/kg, activity quantified for 30 min, F(2,23)=7.45, P < 0.005) | Locomotor activity vs. saline control (male, Swiss Webster mice [1]; AC927 alone 10 mg/kg, q=1.09, n.s.) | Locomotor activity vs. saline control (male, Swiss Webster mice [1]; AC927 alone 20 mg/kg, q=3.80, P < 0.01) | Methamphetamine-induced cerebellar dopamine depletion, AC927 10 mg/kg (male, Swiss Webster mice [8]) | Core body temperature, AC927 alone (male, Swiss Webster mice [9]) | Ki (Serotonin transporter) [µM] | Acute locomotor stimulant effects of cocaine [10] | DAT immunoreactivity in striatum, AC927 alone (male, Swiss Webster mice [2]; AC927 10 mg/kg, i.p. + saline, q=3.56, n.s.) |
| --- | --- | --- | --- | --- | --- | --- | --- | --- | --- | --- | --- | --- | --- | --- | --- | --- | --- | --- | --- |
| CN[C@@H](C)Cc1ccccc1 [Methamphetamine, Methamphetamine hydrochloride, reference compound] | concentration dependent increase in neurotoxicity | progressive increase in locomotor activity | differed significantly from the saline control | significant reduction in DAT immunoreactivity |  |  |  |  |  |  |  |  |  |  |  |  |  |  |  |
| O=C(O)C(=O)O.c1ccc(CCN2CCCCC2)cc1 [AC927, N-phenethylpiperidine oxalate] |  |  |  |  | > 10 | > 10 | attenuate apoptosis in tumor cells | significantly attenuated | > 10 | > 10 | > 10 | dose dependently decreased locomotor activity | did not differ significantly from the saline control | differed significantly from the saline control | significantly attenuated | did not significantly change core body temperature | > 10 | significantly attenuate the acute locomotor stimulant effects of cocaine | no significant effects on DAT expression |
